Data from ChEMBL document CHEMBL4376880, “Developing Inhibitors of the p47phox-p22phox Protein-Protein Interaction by Fragment-Based Drug Discovery” (J Med Chem, 2020).
Active and inactive are the calls of the source. The rule behind the calls is not given here.

How the values were obtained:
[1] = biological target: T1, Neutrophil cytosol factor 1 (Homo sapiens, UniProt P14598); assay: Covalent inhibition of recombinant human His-tagged p47phox SH3A-B domain (151 to 285 residues) expressed in Escherichia coli BL21 (DE3) cells interaction with Cy5-p22phox149-162 incubated for 10 mins by fluorescence polarization competition assay
[2] = biological target: T1, Neutrophil cytosol factor 1; assay: Binding affinity to immobilized recombinant human His-tagged p47phox SH3A-B domain (151 to 285 residues) expressed in Escherichia coli BL21 (DE3) cells assessed as dissociation constant by SPR assay
[3] = biological target: T1, Neutrophil cytosol factor 1; assay: Covalent inhibition of recombinant human His-tagged p47phox SH3A-B domain (151 to 285 residues) expressed in Escherichia coli BL21 (DE3) cells interaction with Cy5-p22phox149-162 incubated for 2 hrs by fluorescence polarization competition assay
Summary of the method: (§1)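 Heterologous competition FP. The compound was titrated as a 12-point two-fold series in duplicate against 1.25 μM p47phox SH3A-B and 5 nM Cy5-p22phox149-162. Buffer was HBS (50 mM Hepes, 150 mM NaCl, 0.005% Tween 20, pH 7.4), with or without TCEP. Incubation was 10 min or 2 h at room temperature before the FP read.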

[4] = biological target: T1, Neutrophil cytosol factor 1; assay: Binding affinity to recombinant human His-tagged p47phox SH3A-B domain (151 to 285 residues) expressed in Escherichia coli BL21 (DE3) cells assessed as protein aggregation by SAXS study analysis; conditions: TDE = time-dependent effect
Summary of the method: (§2)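 His-tag removed by HRV-3C protease. Protein (2-5.6 mg/mL, 130-370 μM final) was buffer-exchanged into 10 mM Hepes, 150 mM NaCl, 4% DMSO, pH 7.4, with 100 or 200 μM compound. Samples were held at 6 °C and measured at room temperature, λ 1.34 Å, q 0.01-0.5 Å−1. Fifteen to twenty 60 s frames were radially averaged, and buffer scattering was subtracted.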

[5] = biological target: T1, Neutrophil cytosol factor 1; assay: Binding affinity to recombinant human His-tagged p47phox SH3A-B domain (151 to 285 residues) expressed in Escherichia coli BL21 (DE3) cells assessed as increase in protein molecular weight at 200 uM by ESI/LC-MS analysis
[6] = biological target: T1, Neutrophil cytosol factor 1; assay: Binding affinity to immobilized recombinant human His-tagged p47phox SH3A-B domain (151 to 285 residues) expressed in Escherichia coli BL21 (DE3) cells at 12.5 uM in presence of TCEP by SPR assay
Summary of the method: (§3)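 p47phox SH3A-B (residues 151-285) immobilized at 4684 RU by His capture then amine coupling; compound injected at 12.5 μM in HBS pH 7.4 (10 mM Hepes, 150 mM NaCl, 0.005% Tween) at 25 °C. Sensorgrams were blank- and reference-subtracted with DMSO calibration. Complex then exposed to 2 mM TCEP.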

[7] = biological target: T1, Neutrophil cytosol factor 1; assay: Binding affinity to recombinant human His-tagged p47phox SH3A-B domain (151 to 285 residues) expressed in Escherichia coli BL21 (DE3) cells assessed as protein aggregation by measuring increase in SAXS-derived radius of gyration by SAXS study analysis; summary of the method: as §2
[8] = biological target: T1, Neutrophil cytosol factor 1; assay: Covalent inhibition of recombinant human His-tagged p47phox SH3A-B domain (151 to 285 residues) expressed in Escherichia coli BL21 (DE3) cells interaction with Cy5-p22phox149-162 incubated for 10 mins in presence of TCEP by fluorescence polarization competition assay; summary of the method: as §1
[9] = biological target: T1, Neutrophil cytosol factor 1; assay: Non-reversible binding affinity to immobilized recombinant human His-tagged p47phox SH3A-B domain (151 to 285 residues) expressed in Escherichia coli BL21 (DE3) cells assessed as slow dissociation rate at 12.5 uM by SPR assay; summary of the method: as §3
[10] = biological target: T1, Neutrophil cytosol factor 1; assay: Binding affinity to recombinant human His-tagged p47phox SH3A-B domain (151 to 285 residues) expressed in Escherichia coli BL21 (DE3) cells assessed as protein aggregation by measuring increase in concentration-normalized scattering intensity by SAXS study analysis; summary of the method: as §2
[11] = biological target: T1, Neutrophil cytosol factor 1; assay: Binding affinity to recombinant human His-tagged 15N-labeled p47phox SH3A-B domain (151 to 285 residues) expressed in Escherichia coli BL21 (DE3) cells assessed as compound interaction with protein at Cys196 in SH3A domain by NMR spectroscopy
[12] = biological target: T1, Neutrophil cytosol factor 1; assay: Binding affinity to recombinant human His-tagged p47phox SH3A-B domain (151 to 285 residues) expressed in Escherichia coli BL21 (DE3) cells assessed as protein aggregation by measuring increase in maximum dimensions of the particles by SAXS study analysis; summary of the method: as §2
[13] = biological target: T1, Neutrophil cytosol factor 1; assay: Ratio of Ki for recombinant human His-tagged p47phox SH3A-B domain (151 to 285 residues) expressed in Escherichia coli BL21 (DE3) cells in presence of TCEP to Ki for recombinant human His-tagged p47phox SH3A-B domain (151 to 285 residues) expressed in Escherichia coli BL21 (DE3) cells by fluorescence polarization competition assay; summary of the method: as §1

T1 sequence (P14598 whole entry, the tested form may be a part): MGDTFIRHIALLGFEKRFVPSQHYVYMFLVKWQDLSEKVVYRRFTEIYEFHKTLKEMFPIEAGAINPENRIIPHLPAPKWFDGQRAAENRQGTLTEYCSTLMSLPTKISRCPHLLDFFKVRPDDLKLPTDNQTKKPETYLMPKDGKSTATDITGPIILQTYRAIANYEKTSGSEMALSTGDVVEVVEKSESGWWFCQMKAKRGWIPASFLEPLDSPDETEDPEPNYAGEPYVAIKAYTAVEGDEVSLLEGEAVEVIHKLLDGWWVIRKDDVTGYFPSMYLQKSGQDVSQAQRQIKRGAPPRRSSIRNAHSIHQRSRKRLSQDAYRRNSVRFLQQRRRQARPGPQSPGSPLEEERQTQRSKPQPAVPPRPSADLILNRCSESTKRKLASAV

| SMILES | Ki ([1]; read-out: Ki) [µM] | also measured |
| --- | --- | --- |
| COCCNc1ccc2ccccc2n1 | > 2000 |  |
| Cc1cc(N2CCN(C(=O)OC(C)(C)C)CC2)c2ccccc2n1 | > 2000 |  |
| Nc1ccc2ncccc2c1 | > 2000 |  |
| CN1CCCN(Cc2ccc(CN)cc2)CC1 |  | Kd [2]: 418 µM; Ki [1]: Not Active |
| Nc1cc(Cl)c2ccccc2n1 | > 2000 |  |
| Nc1ccc2cccc(O)c2n1 | 1380 |  |
| Cc1cc(N)c2ccccc2n1 | 1070 | Kd [2]: 521 µM |
| Nc1ccc2cc(-c3ccc(Cl)cc3)ccc2n1 | > 2000 |  |
| Cc1cc(N2CCN(C)CC2)c2ccccc2n1 | > 2000 |  |
| Nc1cnc2ccccc2c1 | > 2000 |  |
| Nc1ccccn1 [2-AMINOPYRIDINE] | > 2000 |  |
| Nc1ccnc2ccccc12 [QUINOLIN-4-AMINE] | 1520 | Kd [2]: 765 µM |
| Oc1ccc2ccccc2n1 | > 2000 |  |
| NCc1ccc2ccccc2n1 | > 2000 |  |
| Nc1ccc2cc(OCC3CCCCC3)ccc2n1 | > 2000 |  |
| Nc1cc(OCc2ccc(Cl)cc2)c2ccccc2n1 | > 2000 |  |
| O=c1c2ccccc2[se]n1-c1ccccc1 [EBSELEN] | 63 | Ki [3]: 12 µM; Activity [4]: Tde; Activity [5]: Active; Activity [6]: inactive; Activity [7]: Active; Ki [8]: > 300 µM; Activity [9]: Active; Activity [10]: Active; Activity [11]: Active; Activity [12]: Active; Ratio Ki [13]: > 10 |

| SMILES | Ki ([1]; read-out: Ki) [µM] | also measured |
| --- | --- | --- |
| Nc1ccc2cc(OCc3ccc(Cl)cc3)ccc2n1 | > 2000 |  |
| CC(=O)Nc1ccc2ccccc2n1 | > 2000 |  |
| Nc1ccc2ccccc2c1 [NAPHTHYLAMINE] | > 2000 |  |
| Cc1ccc2ccccc2n1 [QUINALDINE] | > 2000 |  |
| Nc1ncccn1 | > 2000 |  |
| Cc1cc(N2CCNCC2)nc2ccccc12 | 1070 |  |
| c1ccc2nc(N3CCNCC3)ccc2c1 [QUIPAZINE] | 1410 | Kd [2]: 420 µM |
| Nc1cccc2ncccc12 | > 2000 |  |
| Nc1cc(O)c2ccccc2n1 | > 2000 |  |
| Nc1ccc2cc(OCc3ccccc3)ccc2n1 | > 2000 |  |
| Nc1cccc2cccnc12 [8-AMINOQUINOLINE] | > 2000 |  |
| c1ccc2c(N3CCNCC3)cccc2c1 | 1520 | Kd [2]: 366 µM |
| c1ccc2ncccc2c1 [QUINOLINE] | > 2000 |  |
| OCCOCCNc1ccc2ccccc2n1 | > 2000 |  |
| Nc1ccc2cc(OCCOCCOCCOCCOc3ccc4nc(N)ccc4c3)ccc2n1 | 32.7 |  |
| c1cc(N2CCNCC2)ccn1 | 302 |  |
| Nc1ccc2cc(COc3ccc(Cl)cc3)ccc2n1 | > 2000 |  |
